Experimental data from ChEMBL document CHEMBL4049428, “Exploring Derivatives of Quinazoline Alkaloid l-Vasicine as Cap Groups in the Design and Biological Mechanistic Evaluation of Novel Antitumor Histone Deacetylase Inhibitors” (J Med Chem, 2017).
Calls of active or inactive are those of the source. The calls are words filed in the database; no cut-off is given here.

Tests used:
[1] = tested on: MOLT-4; test: Induction of mitochondrial membrane potential loss in human MOLT4 cells at 10 uM measured after 48 hrs by Rh123 dye-based flow cytometric analysis (reference value: 9.6%); assay type: functional
In short: (§1)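 Cells seeded in 6-well plates 2-4 h, then 48 h with compound; Rh-123 1 µM added for the final half hour; cells centrifuged, washed twice in PBS, resuspended in PBS, and Ψm loss quantified by flow cytometry as percentage of cells.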

[2] = tested on: MCF-10A; test: Cytotoxicity against human MCF10A cells assessed as growth inhibition after 48 hrs by MTT assay; assay type: ADME, cell-based
[3] = tested on: MIA PaCa-2; test: Cytotoxicity against human MIAPaCa2 cells assessed as growth inhibition after 48 hrs by MTT assay; assay type: functional, cell-based; settings: MIA PaCa-2, 48 h
In short: (§2)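 MTT assay, 48 h exposure; adherent lines seeded 12 h and suspension lines 4 h before compound. Media: RPMI-1640/10% FCS (THP-1, HL-60, Colo-205, Caco-2, A549), DMEM/10% FCS (A549, MIAPaCa-2, MCF-7). MTT 4 h, formazan dissolved in DMSO, absorbance 570 nm. Mean ± S.D of three experiments in triplicate; SAHA 5 µM reference.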

[4] = biological target: Histone deacetylase 11 (Homo sapiens, UniProt Q96DB2); test: Inhibition of HDAC 11 in human HeLa nuclear extract using fluorogenic HDAC class 2A substrate measured after 60 mins by fluorometric analysis
Histone deacetylase 11, sequence (Q96DB2 whole entry): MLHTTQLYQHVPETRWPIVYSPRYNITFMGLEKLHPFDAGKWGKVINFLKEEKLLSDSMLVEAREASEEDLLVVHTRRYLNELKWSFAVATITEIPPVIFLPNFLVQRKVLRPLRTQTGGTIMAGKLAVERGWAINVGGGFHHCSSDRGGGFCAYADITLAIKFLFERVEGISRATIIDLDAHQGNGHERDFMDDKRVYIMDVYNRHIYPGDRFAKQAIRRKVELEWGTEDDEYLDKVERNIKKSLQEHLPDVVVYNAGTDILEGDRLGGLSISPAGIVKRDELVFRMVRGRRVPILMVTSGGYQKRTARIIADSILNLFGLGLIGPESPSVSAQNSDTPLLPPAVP

[5] = species: Homo sapiens; test: Inhibition of HDAC in human MOLT4 cells assessed as increase in acetylated H3K18 levels after 48 hrs by Western blot analysis; assay type: cell-based
In short: (§3)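 Cells seeded 2-4 h, treated 48 h with graded compound concentrations (SAHA control); histones acid-extracted (HEPES pH 9 buffer, 0.2 N HCl, 1 h on ice), Bradford-normalised, resolved on 18% SDS gels, blotted to PVDF, probed for acetyl-H3K18 and acetyl-H4K5 with H3 and β-actin loading controls; ECL detection.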

[6] = tested on: HL-60; test: Induction of mitochondrial membrane potential loss in human HL60 cells assessed as intact mitochondrial membrane potential at 0.125 uM measured after 48 hrs by Rh123 dye-based flow cytometric analysis (reference value: 91.3%); assay type: functional; in short: as §1
[7] = tested on: THP-1; test: Cytotoxicity against human THP1 cells assessed as growth inhibition at 10 uM after 48 hrs by MTT assay; assay type: functional; settings: THP-1, 48 h, read-out: GI; in short: as §2
[8] = tested on: MOLT-4; test: Induction of mitochondrial membrane potential loss in human MOLT4 cells at 5 uM measured after 48 hrs by Rh123 dye-based flow cytometric analysis (reference value: 9.6%); assay type: functional; in short: as §1
[9] = tested on: Mus musculus; test: Toxicity in CDF1 mouse assessed as mortality at 50 mg/kg, ip administered for 9 consecutive days measured up to 18 days; assay type: organism-based; settings: in vivo, 432 h
In short: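 P388 leukemia cells were harvested from 6–7-day-old ascites grown in the peritoneum of female DBA/2 mice. Female CDF1 mice (18–23 g) received 5×10^5 cells i.p. on day 0. Next day they were randomized into groups of 7 and dosed i.p. daily for 9 consecutive days; controls got 0.2 ml normal saline. Mortality was followed to day 18, with median survival time and %T/C calculated.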

[10] = Cytotoxicity against human FR2 cells assessed as growth inhibition after 48 hrs by MTT assay; assay type: ADME, cell-based; settings: FR2, 48 h
[11] = biological target: Histone deacetylase 5 (Homo sapiens, UniProt Q9UQL6); test: Inhibition of HDAC 5 in human HeLa nuclear extract using fluorogenic HDAC class 2A substrate measured after 60 mins by fluorometric analysis
Histone deacetylase 5, sequence (Q9UQL6 whole entry): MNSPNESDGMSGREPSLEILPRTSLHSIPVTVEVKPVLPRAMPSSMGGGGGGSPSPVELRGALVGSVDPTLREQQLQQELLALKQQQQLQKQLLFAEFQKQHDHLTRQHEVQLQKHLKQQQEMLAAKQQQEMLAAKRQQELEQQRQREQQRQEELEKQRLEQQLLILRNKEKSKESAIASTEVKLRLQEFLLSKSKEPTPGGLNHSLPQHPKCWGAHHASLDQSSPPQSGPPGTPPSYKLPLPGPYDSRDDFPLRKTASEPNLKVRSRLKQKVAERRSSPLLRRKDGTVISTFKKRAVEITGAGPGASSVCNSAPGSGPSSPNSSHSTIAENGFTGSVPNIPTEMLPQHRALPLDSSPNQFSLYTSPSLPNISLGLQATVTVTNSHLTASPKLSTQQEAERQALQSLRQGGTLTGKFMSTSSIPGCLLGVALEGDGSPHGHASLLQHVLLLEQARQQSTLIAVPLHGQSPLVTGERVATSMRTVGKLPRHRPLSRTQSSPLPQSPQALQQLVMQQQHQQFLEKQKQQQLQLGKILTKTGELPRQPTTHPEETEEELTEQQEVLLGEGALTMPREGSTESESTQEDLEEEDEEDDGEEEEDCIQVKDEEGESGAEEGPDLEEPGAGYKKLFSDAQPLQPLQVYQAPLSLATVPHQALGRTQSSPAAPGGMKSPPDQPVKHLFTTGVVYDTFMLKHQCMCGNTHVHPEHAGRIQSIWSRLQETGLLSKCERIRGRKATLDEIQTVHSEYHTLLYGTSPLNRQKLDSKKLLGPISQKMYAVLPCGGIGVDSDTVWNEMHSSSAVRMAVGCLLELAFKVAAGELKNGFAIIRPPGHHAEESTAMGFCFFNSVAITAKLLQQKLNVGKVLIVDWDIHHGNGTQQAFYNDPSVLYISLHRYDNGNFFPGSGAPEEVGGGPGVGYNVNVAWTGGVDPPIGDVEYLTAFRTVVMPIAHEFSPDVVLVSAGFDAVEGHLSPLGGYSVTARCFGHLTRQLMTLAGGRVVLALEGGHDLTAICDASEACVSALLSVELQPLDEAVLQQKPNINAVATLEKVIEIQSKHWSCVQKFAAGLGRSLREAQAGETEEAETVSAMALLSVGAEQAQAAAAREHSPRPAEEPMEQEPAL

[12] = species: Homo sapiens; test: Inhibition of HDAC in human HL60 cells assessed as increase in acetylated H4K5 levels after 48 hrs by Western blot analysis; assay type: cell-based; in short: as §3
[13] = biological target: Polyamine deacetylase HDAC10 (Homo sapiens, UniProt Q969S8); test: Inhibition of HDAC 10 in human HeLa nuclear extract measured after 60 mins by fluorometric analysis
Polyamine deacetylase HDAC10, sequence (Q969S8 whole entry): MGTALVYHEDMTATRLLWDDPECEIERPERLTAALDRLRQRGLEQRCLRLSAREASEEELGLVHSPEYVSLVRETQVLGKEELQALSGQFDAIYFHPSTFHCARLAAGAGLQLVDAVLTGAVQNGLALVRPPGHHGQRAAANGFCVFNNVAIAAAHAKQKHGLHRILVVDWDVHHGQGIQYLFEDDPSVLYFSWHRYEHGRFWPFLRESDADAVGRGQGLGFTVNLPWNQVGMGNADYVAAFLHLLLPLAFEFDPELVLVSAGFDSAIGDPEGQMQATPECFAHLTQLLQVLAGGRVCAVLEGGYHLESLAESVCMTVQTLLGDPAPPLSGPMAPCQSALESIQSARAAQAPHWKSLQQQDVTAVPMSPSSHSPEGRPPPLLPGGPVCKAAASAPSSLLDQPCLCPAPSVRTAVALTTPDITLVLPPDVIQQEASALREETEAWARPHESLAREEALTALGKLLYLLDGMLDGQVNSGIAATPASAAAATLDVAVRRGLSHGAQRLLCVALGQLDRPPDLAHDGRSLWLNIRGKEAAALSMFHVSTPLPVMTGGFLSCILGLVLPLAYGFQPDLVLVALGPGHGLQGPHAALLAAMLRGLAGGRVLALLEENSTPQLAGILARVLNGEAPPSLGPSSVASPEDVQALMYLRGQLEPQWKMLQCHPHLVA

[14] = tested on: MOLT-4; test: Induction of autophagy in human MOLT4 cells assessed as acidic vacuole formation in cytoplasm at 10 uM after 48 hrs by acridine orange dye-based fluorescent microscopic analysis; assay type: functional, cell-based
In short: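 Cells treated 48 h with a range of compound concentrations, SAHA 1.0 µM as positive control; acridine orange 1 µg/ml added 15 min before end at 37°C; cells washed in PBS and acidic vacuoles viewed by fluorescence microscopy.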

[15] = tested on: HL-60; test: Induction of mitochondrial membrane potential loss in human HL60 cells at 10 uM measured after 48 hrs by Rh123 dye-based flow cytometric analysis (reference value: 5.6%); assay type: functional; in short: as §1
[16] = tested on: HL-60; test: Induction of reactive oxygen species in human HL60 cells at 10 uM measured after 48 hrs by H2DCFDA dye-based flow cytometric analysis (reference value: 0.4%); assay type: functional
[17] = tested on: HL-60; test: Induction of mitochondrial membrane potential loss in human HL60 cells assessed as intact mitochondrial membrane potential at 10 uM measured after 48 hrs by Rh123 dye-based flow cytometric analysis (reference value: 91.3%); assay type: functional; in short: as §1
[18] = tested on: MOLT-4; test: Induction of reactive oxygen species in human MOLT4 cells at 5 uM measured after 48 hrs by H2DCFDA dye-based flow cytometric analysis (reference value: 1.1%); assay type: functional
[19] = biological target: Histone deacetylase 3 (Homo sapiens, UniProt O15379); test: Inhibition of HDAC 3 in human HeLa nuclear extract using HDAC substrate-3 measured after 60 mins by fluorometric analysis
Histone deacetylase 3, sequence (O15379 whole entry): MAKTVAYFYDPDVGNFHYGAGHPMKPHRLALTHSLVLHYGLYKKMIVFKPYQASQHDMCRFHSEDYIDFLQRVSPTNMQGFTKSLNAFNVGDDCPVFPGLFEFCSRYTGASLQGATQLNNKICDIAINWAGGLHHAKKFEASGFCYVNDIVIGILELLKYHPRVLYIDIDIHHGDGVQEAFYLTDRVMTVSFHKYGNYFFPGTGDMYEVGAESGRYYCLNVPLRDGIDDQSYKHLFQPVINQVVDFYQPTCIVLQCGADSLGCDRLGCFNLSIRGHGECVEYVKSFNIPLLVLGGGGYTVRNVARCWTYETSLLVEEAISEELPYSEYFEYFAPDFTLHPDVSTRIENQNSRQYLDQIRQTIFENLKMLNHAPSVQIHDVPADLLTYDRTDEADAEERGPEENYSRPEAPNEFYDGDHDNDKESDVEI

[20] = tested on: A549; test: Cytotoxicity against human A549 cells assessed as growth inhibition at 10 uM after 48 hrs by MTT assay; assay type: functional; settings: A549, 48 h, read-out: GI; in short: as §2
[21] = tested on: MOLT-4; test: Induction of reactive oxygen species in human MOLT4 cells at 1 uM measured after 48 hrs by H2DCFDA dye-based flow cytometric analysis (reference value: 1.1%); assay type: functional
[22] = tested on: THP-1; test: Cytotoxicity against human THP1 cells assessed as growth inhibition after 48 hrs by MTT assay; assay type: functional, cell-based; settings: THP-1, 48 h
[23] = biological target: Histone deacetylase 9 (Homo sapiens, UniProt Q9UKV0); test: Inhibition of HDAC 9 in human HeLa nuclear extract using fluorogenic HDAC class 2A substrate measured after 60 mins by fluorometric analysis
Histone deacetylase 9, sequence (Q9UKV0 whole entry): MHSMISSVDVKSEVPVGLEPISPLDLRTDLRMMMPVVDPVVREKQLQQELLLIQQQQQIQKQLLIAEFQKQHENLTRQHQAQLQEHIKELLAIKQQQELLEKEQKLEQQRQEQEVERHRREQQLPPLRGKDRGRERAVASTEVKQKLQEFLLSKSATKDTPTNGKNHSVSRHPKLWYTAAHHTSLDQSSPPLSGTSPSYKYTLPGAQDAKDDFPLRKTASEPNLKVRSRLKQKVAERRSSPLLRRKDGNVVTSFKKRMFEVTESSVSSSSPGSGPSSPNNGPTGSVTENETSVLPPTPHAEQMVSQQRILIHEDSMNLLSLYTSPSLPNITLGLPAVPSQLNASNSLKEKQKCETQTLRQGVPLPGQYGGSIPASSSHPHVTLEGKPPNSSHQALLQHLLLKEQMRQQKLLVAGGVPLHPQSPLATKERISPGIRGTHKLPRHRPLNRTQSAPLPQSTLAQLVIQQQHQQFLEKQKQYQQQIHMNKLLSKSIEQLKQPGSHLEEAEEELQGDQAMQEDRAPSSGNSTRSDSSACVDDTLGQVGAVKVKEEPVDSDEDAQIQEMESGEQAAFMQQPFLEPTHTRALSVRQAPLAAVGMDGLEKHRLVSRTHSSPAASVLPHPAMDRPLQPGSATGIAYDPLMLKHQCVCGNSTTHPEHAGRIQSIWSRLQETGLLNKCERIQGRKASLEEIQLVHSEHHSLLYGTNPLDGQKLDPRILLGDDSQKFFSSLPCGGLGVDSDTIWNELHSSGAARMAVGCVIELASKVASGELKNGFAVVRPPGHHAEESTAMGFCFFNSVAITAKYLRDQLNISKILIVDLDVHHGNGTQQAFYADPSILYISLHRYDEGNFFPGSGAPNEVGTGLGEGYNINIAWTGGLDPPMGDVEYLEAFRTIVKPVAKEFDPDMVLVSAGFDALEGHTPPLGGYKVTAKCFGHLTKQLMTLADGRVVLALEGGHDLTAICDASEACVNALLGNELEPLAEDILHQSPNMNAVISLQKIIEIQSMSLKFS

[24] = tested on: MOLT-4; test: Induction of reactive oxygen species in human MOLT4 cells at 10 uM measured after 48 hrs by H2DCFDA dye-based flow cytometric analysis (reference value: 1.1%); assay type: functional
[25] = tested on: MIA PaCa-2; test: Cytotoxicity against human MIAPaCa2 cells assessed as growth inhibition at 10 uM after 48 hrs by MTT assay; assay type: functional; settings: MIA PaCa-2, 48 h, read-out: GI; in short: as §2
[26] = tested on: HL-60; test: Cytotoxicity against human HL60 cells assessed as growth inhibition after 48 hrs by MTT assay; assay type: functional, cell-based; settings: HL-60, 48 h
[27] = tested on: HL-60; test: Induction of mitochondrial membrane potential loss in human HL60 cells assessed as intact mitochondrial membrane potential at 5 uM measured after 48 hrs by Rh123 dye-based flow cytometric analysis (reference value: 91.3%); assay type: functional; in short: as §1
[28] = Inhibition of HDAC in human HeLa nuclear extract using Boc-Lys(Ac)-AMC as substrate measured after 30 mins by fluorometric analysis
[29] = tested on: HL-60; test: Induction of reactive oxygen species in human HL60 cells at 5 uM measured after 48 hrs by H2DCFDA dye-based flow cytometric analysis (reference value: 0.4%); assay type: functional

## O=C(CCCCCCC(=O)Nc1ccccc1CN1CC[C@H](O)C1)NO
[1]
  Activity: 67.5%
[2]
  IC50: 37 µM
[3]
  IC50: 1 µM
[4]
  IC50: > 10 µM
[5]
  inhibition: Dose-dependent effect
[6]
  Activity: 89%
[7]
  inhibition of growth at 10 µM: 94%
[8]
  Activity: 57.5%
[9]
  Activity: Non-Toxic
[10]
  IC50: 23 µM
[11]
  IC50: 5.39 µM
[12]
  inhibition: Dose-dependent effect
[13]
  IC50: > 10 µM
[14]
  Activity: Active
[15]
  Activity: 32%
[16]
  Activity: 0.1%
[17]
  Activity: 54.7%
[18]
  Activity: 1.9%
[19]
  IC50: 0.368 µM
[20]
  inhibition of growth at 10 µM: 84%
[21]
  Activity: 1.1%
[22]
  IC50: 1.3 µM
[23]
  IC50: > 10 µM
[24]
  Activity: 0.9%
[25]
  inhibition of growth at 10 µM: 93%
[26]
  IC50: 1 µM
[27]
  Activity: 82.6%
[28]
  IC50: 0.37 µM
[29]
  Activity: 0%
